NF-kB expr up = NF-kB expression increase, human neuronal cells; AID 1239; fold change at 12.5 µM; NF-kB reporter expression; stronger effect = higher value; 1.6% of 190,000 active; in the data active = fold change above about 3.3
APP 5'UTR act = activates APP 5'UTR luciferase reporter. SH-SY5Y APP 5'UTR luciferase reporter, luminescence; zero percent = DMSO vehicle wells. activation, % at 2 µM. 1% of 190,000 active;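 active = activation above a set limit, based on mean plus 3 SD of controls, cut at about 140% in these data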
FLuc inhib CS = counter-screen for luciferase assay inhibitors: firefly luciferase inhibition; P08659; ATPLite firefly luciferase biochemical luminescence, 10 min; inhibition, % at 10 µM; 1.5% of 200,000 active; AID 1006;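 active = inhibition above about 50% when tested at 10 µM, limit read from the data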
Target sequence (P08659 whole entry, looked up): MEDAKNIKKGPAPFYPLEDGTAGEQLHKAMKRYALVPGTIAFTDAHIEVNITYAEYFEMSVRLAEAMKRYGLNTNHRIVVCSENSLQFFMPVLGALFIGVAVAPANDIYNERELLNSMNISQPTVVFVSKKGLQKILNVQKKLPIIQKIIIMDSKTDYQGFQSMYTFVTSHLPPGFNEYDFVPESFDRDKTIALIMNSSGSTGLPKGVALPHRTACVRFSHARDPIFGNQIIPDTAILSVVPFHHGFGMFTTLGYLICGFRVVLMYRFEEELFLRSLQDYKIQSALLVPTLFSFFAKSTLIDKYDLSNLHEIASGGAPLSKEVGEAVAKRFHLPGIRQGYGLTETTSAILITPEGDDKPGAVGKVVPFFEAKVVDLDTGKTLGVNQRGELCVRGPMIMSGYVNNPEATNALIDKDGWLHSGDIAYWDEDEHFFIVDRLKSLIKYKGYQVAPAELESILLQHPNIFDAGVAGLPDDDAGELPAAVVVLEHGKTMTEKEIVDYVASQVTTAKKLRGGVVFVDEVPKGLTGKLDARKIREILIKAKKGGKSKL
FLuc stim CS = affects firefly luciferase, flagging false hits in luciferase stimulation screens; P08659; ATPlite luciferase biochemical, luminescence, 10 min; 0 = ATP-free wells, 1 = DMSO control; activation factor at 10 µM; 200,000 tested, under 10 active; AID 1027;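 active = luciferase activation factor, scaled between plate controls, of at least 2 with compound at 10 µM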
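System: luciferase plus luciferin reagent, cell-free; medium: PBS as buffer for the ATP substrate; dosing: test compounds dosed from 2 mM stocks in 100% DMSO; timing: 10 min post-reagent at room temperature; measured by: luminescence measurement of luciferase light output; evaluation: luciferase activation, seen as luminescence increase over controls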
STAT1 act = STAT1 signaling activation; NIH 3T3 STAT1-luciferase reporter, IFN-gamma, luminescence; 100% = IFN-gamma alone, no compound; activation (% of control), % at 5.5 µM; 2.6% of 200,000 active; AID 932;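 active = activation above the screen-wide mean activation plus 3 SD, cut at about 130% in these data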;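 note: raw ratio to IFN-gamma control signal so 100% means no change and 0% no light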
An asterisk follows results filed as active; nt = no result given. Shown are actives, neighbours in structure and some others; about 4.1% of the full set was active somewhere.

SMILES	NF-kB expr up	APP 5'UTR act	FLuc inhib CS	FLuc stim CS	STAT1 act
CCN(CC)CCCN1C(=O)C(O)=C(C(=O)c2sc(C)nc2C)C1c1ccc(C)o1 (stereo unspecified)	nt	nt	-4	1	nt
Cc1cc(C)c2cccc(NC(=S)NC(=O)c3ccccc3)c2n1	1.3	12	1	1	90
Oc1ccc(CN2CCN(Cc3ccccc3)CC2)c2cccnc12	6*	12	nt	nt	102
Cc1nc(NC(=O)c2cc3c(s2)CCCCC3)sc1C(=O)N(C)C	2.4	27	-8	1.1	132*
O=C(Nc1ccccc1)ON=C1c2ccccc2-c2ccccc21	1.2	11	-2	1	103
COc1ccc(/C=C/C(=O)c2ccc3c(c2)OCO3)c(OC)c1	3.2	152*	78*	0.2	129*
CC1Oc2ccccc2C=C1/C=N/NC(=O)c1ccccc1O (stereo unspecified)	1.3	42	78*	0.2	103
Cc1cccc(N2C(=O)CN(Cc3sccc3C)C2=S)c1	0.88	5	-2	1	92
CCOc1ccc(C(=O)NCCc2ccccc2)cc1	3.6*	123	73*	0.3	96
CC1=NN(c2ccccc2)C(=O)/C1=C/c1c(O)n(-c2ccc(F)c(Cl)c2)[nH]c1=O	1.8	15	31	0.7	142*
CC(C)C(=O)Nc1nc2ccc(S(C)(=O)=O)cc2s1	1.7	-6	0	1	103
Cc1cc(C)nc(CCNC(=O)c2cc(COc3ccc(F)cc3F)on2)n1	nt	7	-5	1.1	94
O=C(c1ccco1)N1CCN(Cc2nc3ccccc3c(=O)n2-c2ccc(F)cc2)CC1	0.88	nt	-7	1.1	85
COc1ccc(NC(=O)CS(=O)CC(=O)NC2CCCc3ccccc32)cc1 (stereo unspecified)	1	0	-6	1.1	99
O=c1[nH]c2ccccc2nc1/C=C(\O)c1cccs1	1.5	96	45	0.6	146*
CCc1cc2ccc(C)cc2nc1SCC(=O)Nc1cc(C)on1	0.92	2	-8	1.1	101
O=C(NCCc1ccc(Cl)cc1)c1cnc2n(c1=O)CCS2	nt	nt	-8	1.1	nt
CCn1c(-c2cccnc2)n[nH]c1=S	1.1	2	-3	1	100
COC(=O)c1ccc(OS(=O)(=O)N(C)C)cc1	1	27	9	0.9	130*
CCSc1nc2c([nH]c3ccccc32)c(=O)n1C	1	-1	1	1	102
C/C(=N\NC(=O)c1cccs1)c1ccc2c(c1)OCO2	2	29	12	0.9	123
COCCNC(=O)/C(C#N)=C/c1cc(C)n(-c2ccc(C)cc2)c1C	6.2*	154*	72*	0.3	145*
Cc1noc(C)c1CSc1nc2ccccc2n1C	1.4	13	0	1	108
CN(C)/N=C/c1ccc(N2CCOCC2)cc1	1.1	14	63*	0.4	122
O=C(Nc1ccc(C(F)(F)F)cc1)c1ccccc1Br	2.3	30	-4	1	129*
SMILES	NF-kB expr up	APP 5'UTR act	FLuc inhib CS	FLuc stim CS	STAT1 act
CSCCC(NC=C1C(=O)OC(C)(C)OC1=O)C(=O)O (stereo unspecified)	1.2	5	-2	1	95
O=C(N/N=C/C=C\c1ccccc1[N+](=O)[O-])c1cccs1	5.2*	1	8	0.9	101
CCc1nn2cc(-c3ccccc3)nc2s1	5*	153*	89*	0.1	70
COc1ccc(-c2cc(C(=O)N3CCN(c4ccccc4)CC3)c3ccccc3n2)cc1	1.1	-75	64*	0.4	105
Nc1ccc(Oc2ccc(Br)cc2)cc1	3.5*	-12	-2	1	100
O=C(Nc1cccnc1)c1ccc(NC(=O)c2ccco2)cc1	0.78	17	2	1	106
CN1C(=O)/C(=C/c2ccc3c(c2)OCO3)N=C1c1ccccc1	1.2	-2	62*	0.4	98
O=C(Nc1ccc2c(c1)OCO2)c1cc(C2CC2)on1	3.9*	61	47	0.5	146*
COc1ccc(C(C)=O)cc1COC(=O)CNC(=O)c1ccc(F)cc1	1	-24	-2	1	94
Cn1c(N)c(C(=O)COC(=O)c2ccc(Cl)nc2)c(=O)n(C)c1=O	1	-14	-5	1.1	92
Cc1ccccc1NC(=O)c1cnc2ccccn2c1=O	1.8	104	82*	0.2	85
COc1ccc(/C=C/C(=O)Nc2cc(C)on2)cc1	1.2	40	11	0.9	128
CCC(C)(C(=O)NC1CCCCC1)N(C(=O)c1ccccn1)c1ccccc1 (stereo unspecified)	1.1	-3	-1	1	103
O=C(Nc1ccc2c(c1)OCCO2)c1ccc2nccnc2c1	nt	165*	80*	0.2	125
Cc1csc(NC(=O)c2cc3c(s2)-c2ccccc2OC3)n1	2	112	6	0.9	139*
COc1nc(C)nc2c1sc1nc3c(cc12)COC(C)(C)C3	2.6	55	5	1	137*
O=C(O)c1ccc(Nc2cnc3ccccc3n2)cc1	1.9	5	4	1	131*
CCCC(=O)n1nc(-c2ccco2)nc1SCc1ccccc1	1.2	-3	11	0.9	108
O=S(=O)(c1ccccc1)c1nc(NC2CC2)sc1Cl	1	-29	-4	1	86
NC(=O)COc1ccc(Cc2ncc(C(F)(F)F)cc2Cl)cc1	1.1	-7	-7	1.1	104
O=C(Nc1ccc2sccc2c1)c1cccc(N2C(=O)CCC2=O)c1	1.9	13	20	0.8	140*
O=c1[nH][nH]cc1C=Nc1ccc(Cl)cc1Cl	1.2	-64	11	0.9	94
COC(=O)c1ccc(NC(=O)Cc2ccccc2)cc1	2.1	38	18	0.8	132*
Cc1ccc(-n2cc(C(=O)c3ccccc3O)cn2)cc1	3.1	100	68*	0.3	89
Cc1nc2cc(-c3ccsc3-n3c(C)ccc3C)[nH]n2c(=O)c1Cl	1.3	-2	-9	1.1	108
SMILES	NF-kB expr up	APP 5'UTR act	FLuc inhib CS	FLuc stim CS	STAT1 act
Cc1ccc(-c2nnc(-c3ccncc3)n2-c2ccc(C)cc2)cc1	1.2	4	-4	1	107
O=C(NCCCN1CCOCC1)c1cc(-c2ccc(O)cc2)on1	1.9	18	-2	1	98
Cc1ccc(CS(=O)(=O)c2nsc(C)c2C#N)cc1	0.98	3	-5	1	101
O=c1c2c(nc3cc(-c4ccccc4)[nH]n13)CCC2	3.7*	103	61*	0.4	135*
Cc1nonc1C1CCCN1Cc1cn[nH]c1-c1ccc(-c2ccccc2)cc1 (stereo unspecified)	0.86	14	0	1	105
CC1CCN(C(=O)Cn2nnc(-c3cccs3)n2)CC1	2.1	54	3	1	129*
O=C(NC1CCCCCCC1)c1ccc2c(c1)OCO2	6.9*	153*	43	0.6	125
COCCn1c(/C=C/c2ccccc2)nc2ccccc21	3.9*	109	86*	0.1	146*
O=C(NCc1ccccc1)c1ccc(OCC2CCCO2)cc1 (stereo unspecified)	1.1	-6	-3	1	101
